SR-BI HDL uptake = inhibitors of SR-BI mediated HDL lipid uptake, primary screen, ldlA[mSR-BI] cells, fluorescence, single point | ldlA[mSR-BI] CHO cells, DiI-HDL uptake fluorescence, 3 h | inhibition, % at 12.5 µM | actives 0.96% (n = 320,000);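 active = mean replicate inhibition of at least 70% and a set share of replicates each scoring 70 or more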;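 also: 0% = median of neutral control wells and 100% = median of positive control wells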
Target sequence (Q61009 whole entry, looked up): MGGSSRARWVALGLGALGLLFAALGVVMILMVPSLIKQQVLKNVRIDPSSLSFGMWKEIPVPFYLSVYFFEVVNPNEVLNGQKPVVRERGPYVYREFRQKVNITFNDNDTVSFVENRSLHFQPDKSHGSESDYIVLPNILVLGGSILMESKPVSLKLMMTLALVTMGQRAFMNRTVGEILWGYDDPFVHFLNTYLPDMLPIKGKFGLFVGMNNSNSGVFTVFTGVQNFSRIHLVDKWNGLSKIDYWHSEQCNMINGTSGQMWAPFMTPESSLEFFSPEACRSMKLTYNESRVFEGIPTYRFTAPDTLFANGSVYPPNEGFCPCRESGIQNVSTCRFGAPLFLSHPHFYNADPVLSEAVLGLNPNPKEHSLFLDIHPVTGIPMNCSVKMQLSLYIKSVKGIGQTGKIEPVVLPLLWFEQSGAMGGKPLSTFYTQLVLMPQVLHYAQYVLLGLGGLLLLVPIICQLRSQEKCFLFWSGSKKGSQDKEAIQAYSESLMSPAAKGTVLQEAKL
AHR activator = AHR activators, primary screen, cell-based, luminescence, luciferase reporter, human; AHR-responsive luciferase reporter cells; AID 2796, 2010; Aryl hydrocarbon receptor (Homo sapiens), P35869; activation, % at 5 µM; actives 2.5% (n = 320,000); in the data active = activation above about 47%;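 also: 0% = vehicle wells and 100% = reference agonist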
Yeast superoxide = reduction of superoxide in aged yeast, primary screen, HTS | S. cerevisiae aged cells, superoxide DHE fluorescence; stronger effect = lower value | superoxide response (% of plate mean), % at 10 µM | actives 0.18% (n = 330,000) | AID 2690, 2010;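 active = superoxide response under a set limit, about three screen SD below normal, cut at about 65% in these data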;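 also: yeast aged for seven days with compound at 30 °C before DHE staining; 100% = average MFI of all compound-treated wells on the plate with controls excluded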
SR-BI uptake up = activators of SR-BI mediated DiI-HDL uptake, primary screen, ldlA[mSR-BI] CHO cells, DiI fluorescence | 3 h; 100 = double the neutral-control signal | activation, % at 12.5 µM | actives 0.096% (n = 320,000) | AID 504775, 2011;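 active = mean replicate activation of at least 60% and every replicate at or above 60%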;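 also: 0% = median plate neutral-control signal and 100% = twice that signal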
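System: CHO ldlA[mSR-BI] cells / Medium: HEPES-buffered (25 mM, pH 7.4) F12 plus 0.5% BSA / Probe or stimulus: labelled HDL, 10 µg/mL / Doses: single compound concentration, delivered by pin transfer / Schedule: 3 h, 37 °C / Measured by: DiI fluorescence, bottom read / Measure: cell-associated DiI fluorescence as measure of HDL uptake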
SMARCA2 act = SMARCA2 (BRM) function activators, primary screen, cell-based, luminescence, high throughput; MG213 cells, MMTV-luciferase reporter, dexamethasone, overnight; activation, % at 9.1 µM; actives 1% (n = 370,000); in the data active = activation above about 7.8%;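 also: 0% = vehicle wells and 100% = reference activator wells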
Hep lipid drop = inhibitors of hepatocyte lipid droplet formation, primary screen, imaging, high-throughput imaging, BODIPY stain | AID 1656, 2009 | actives 0.4% (n = 240,000) | inhibition, % at 6.5 µM | AML12 mouse hepatocytes, oleate lipid droplets;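 active = lipid droplet intensity inhibited by at least 50%, with more than 500 cells counted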
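Material: mouse AML12 hepatocyte cell line, fixed after treatment; Timing: compound with oleate, overnight; Technique: high-content imaging of BODIPY-stained droplets and DAPI nuclei; Probe or stimulus: oleate, 100 µM final; Dosing: compound at 6.5 µM only.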
Lipid drop inh = hepatocyte lipid droplet accumulation inhibitors, confirmation, imaging, AML12 mouse hepatocytes, single concentration, high-content; shares compounds with Hep lipid drop; BODIPY lipid droplet imaging; droplets induced with 100 µM oleic acid; inhibition, % at 5.2 µM; actives 65% (n = 870); AID 463183, 2010;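 active = inhibition of lipid droplet metric at least 50%, with more than 300 cells in each of four replicates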;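 also: plate controls were DMSO with oleic acid for no effect and 5 µM Triacsin-C for full effect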
AML12 tox img = AML12 hepatocyte cytotoxicity, counter-screen for hepatic lipid droplet formation project, imaging, DAPI nuclear morphology imaging; shares compounds with Hep lipid drop; AML12 mouse hepatocytes; stronger effect = higher value; cells fed 100 µM oleate overnight; actives 3% (n = 870); z-score at 5 µM; AID 463200, 2010; in the data active = z-score above about 6.3;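 also: compound exposure lasted overnight at 37 °C before fixation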
AML12 tox conf = AML12 hepatocyte cytotoxicity, confirmation, cytotoxicity control for hepatic lipid droplet formation project, cell-based, single concentration; AML12 mouse hepatocyte viability, ATP luminescence; cells loaded with 100 µM oleic acid; cytotoxicity, % at 50 µM; 530 tested, under 10 active; shares compounds with Hep lipid drop; AID 463219, 2010;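 active = cytotoxicity above 50% in each of four replicates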;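 also: compound exposure lasted overnight at 37 °C before the ATP read; 0% = DMSO-treated cells and 100% = wells with no cells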
Starred values were filed as active, the others as inactive; x = no result given. An excerpt weighted towards active compounds, which were near 4.3% of everything screened.

SMILES | SR-BI HDL uptake | AHR activator | Yeast superoxide | SR-BI uptake up | SMARCA2 act | Hep lipid drop | Lipid drop inh | AML12 tox img | others
Cc1nn(CCC(=O)NNC(=O)NCc2ccccc2)c(C)c1[N+](=O)[O-] | x | x | x | x | -4 | x | x | x
COc1ccc(OC)c2c1sc(=NC(=O)C(C)(C)C)n2C | -26 | 16 | 120 | 26 | 0 | x | x | x
CCC(C)(C)NC(=O)C(c1ccc(OC)cc1)N(CC1CCCO1)C(=O)CCC(=O)Nc1cc(C)on1 (configuration not stated) | 5 | 1 | 95 | -5 | 1 | 79* | 91* | -0.48 | AML12 tox conf=11
COCCN1CC(=O)N2C(c3cccc(C)c3)c3[nH]c4ccccc4c3C[C@H]2C1=O (some centres not stated) | 68 | 10 | 108 | -68 | -1 | -26 | x | x
Cc1cc(C)n(-c2nc3c(c(=O)[nH]c(=O)n3C)n2CC(O)COc2ccc(Cl)cc2Cl)n1 (configuration not stated) | 0 | 3 | 104 | 0 | 3 | 52* | -16 | 0.69
COc1ccc(C2(c3ccc(OC)cc3)NC(=O)N(CC(=O)Nc3ccccc3C)C2=O)cc1 | 1 | x | 117 | -1 | 0 | 60* | 104* | -0.77 | AML12 tox conf=11
COc1ccc(C2(c3ccc(OC)cc3)NC(=O)N(CC(=O)Nc3ccc(OC)c(OC)c3)C2=O)cc1 | -2 | -1 | 115 | 2 | -2 | 52* | 74* | -1.3 | AML12 tox conf=18
CCCCCCCCN1CCS(=O)(=O)N(Cc2ccccc2)C(C(=O)OC)C1 (configuration not stated) | x | x | x | x | -3 | x | x | x
Cc1ccc(NC(=O)CSc2nc3ccccc3nc2N2CCCC2)cc1 | 5 | 7 | 93 | -5 | 1 | 70* | 104* | 0.86 | AML12 tox conf=4
Cc1ccc(-n2cccc2/C=C2/NC(=O)N(CC(=O)Nc3cccc(C)c3)C2=O)cc1 | -10 | 34 | 95 | 10 | -3 | 90* | 110* | 0.011 | AML12 tox conf=12
CCN(C(=O)CCc1cn(CC)c2ccccc12)c1ccc(Oc2cccnc2)cc1 | x | x | x | x | -1 | x | x | x
Cc1ccc(-c2noc(-c3cccs3)n2)cc1 | 23 | -5 | 106 | -23 | 3 | x | x | x
Cc1cc(=O)oc2cc(OC(=O)c3ccco3)ccc12 | -23 | x | x | 23 | -1 | 13 | x | x
CSc1sc(C(=O)O)c2c1C(=O)CCC2 | -18 | 0 | 108 | 18 | 2 | 19 | x | x
COc1ccc2c(c1)[C@@]1(NCCc3c1[nH]c1ccc(OC)cc31)C(=O)N2C | x | x | x | x | -3 | x | x | x
Cc1cccc(NC(=O)Cc2coc3ccc4ccccc4c23)n1 | 39 | 14 | 101 | -39 | -2 | 57* | 88* | -0.14 | AML12 tox conf=14
Cc1cc(C)c(C(=O)NC2CCCc3c2cnn3-c2cccc(C)c2C)o1 (configuration not stated) | -5 | 7 | 100 | 5 | -4 | 81* | 105* | -0.22 | AML12 tox conf=7
COC(C[C@@H](O)C[C@@H](O)COCc1ccccc1)OC | -6 | x | x | 6 | 1 | 113* | 1 | 0.34
Cc1cc(Cl)ccc1NC(=O)CCC(=O)N/N=C/c1cc([N+](=O)[O-])ccc1O | -10 | 2 | 91 | 10 | 0 | 3 | x | x
COc1ccccc1NC(=O)c1ccc(NC(=O)COC(=O)CC(NC(=O)c2ccccc2Cl)c2ccccc2)cc1 (configuration not stated) | 81* | 9 | 99 | -81 | 0 | 12 | x | x
COc1ccc(-c2cnc(SCC(=O)Nc3nc(C(C)(C)C)cs3)n2Cc2ccco2)cc1 | 16 | 2 | 95 | -16 | -3 | 64* | 94* | 1.4 | AML12 tox conf=-32
COc1ccc(CC(=O)N(Cc2ccccc2)c2ccccc2C(=O)Nc2cc(OC)ccc2OC)cc1 | x | x | x | x | 1 | x | x | x
COCCCNc1nc2c(-c3ccc(C)cc3)nnn2c2ccccc12 | 52 | 17 | 106 | -52 | 7 | 7 | x | x
CCc1nc2ccccc2c(C(=O)OCC(=O)NCc2ccc3c(c2)OCO3)c1C | 11 | 12 | 115 | -11 | -1 | 79* | 92* | 0.21 | AML12 tox conf=13
O=C(CSc1nnc(SCc2cccc3ccccc23)s1)Nc1ccccc1-c1ccccc1 | x | x | x | x | -7 | x | x | x
SMILES | SR-BI HDL uptake | AHR activator | Yeast superoxide | SR-BI uptake up | SMARCA2 act | Hep lipid drop | Lipid drop inh | AML12 tox img | others
Cc1[nH]c2ccc(-c3nnc(SCC(=O)c4ccc(F)cc4)o3)cc2c1C | 2 | 7 | 125 | -2 | 12* | x | x | x
O=C(NN=Cc1cccc(OCc2ccccc2)c1)c1cc(-c2ccc(Cl)cc2)n[nH]1 | x | x | x | x | -2 | x | x | x
CCc1ccc(NS(=O)(=O)c2cc3c(cc2C)n(C)c(=O)c(=O)n3C)cc1 | -15 | 1 | 99 | 15 | -3 | 51* | 93* | -0.7 | AML12 tox conf=5
COc1ccc(C2C(C(=O)Nc3ccc(F)cc3F)CCC(=O)N2c2ccc(OC)cc2)cc1 (configuration not stated) | x | x | x | x | 3 | x | x | x
CCOc1ccc(C(=O)CSc2nnc(SCc3ccc(Cl)cc3)s2)cc1 | x | x | x | x | -4 | x | x | x
Cc1ccc(Cn2c(O)c(N=O)c3ccccc32)cc1 | -28 | 0 | 108 | 28 | -1 | -16 | x | x
Cc1ccc(NC(=O)C2CCCN(c3cnccn3)C2)c(C)c1 (configuration not stated) | -20 | 47* | 138 | x | 3 | 4 | x | x
COc1ccc(N=Nc2nc(-c3ccccc3)c(-c3ccccc3)[nH]2)cc1 | 32 | 1 | 97 | -32 | -5 | 100* | 108* | 1 | AML12 tox conf=-10
Cc1cc2c(cc1S(=O)(=O)Nc1cccc(C)c1C)n(C)c(=O)c(=O)n2C | 12 | -2 | 120 | -12 | -1 | 54* | 66 | -0.54
CCOc1cc2c(cc1OCC)C(c1ccccc1OC)OC(=O)C2 (configuration not stated) | -34 | 1 | 104 | 34 | 0 | 51* | 79* | -0.96 | AML12 tox conf=3
COc1cc(NC(=O)c2ccccc2)c(OC)cc1NC(=O)CN1CCN(c2ccccn2)CC1 | x | 33 | 90 | x | -1 | x | x | x
COC(=O)[C@]12C[C@H](CC(=O)N3CCOCC3)C(=O)N(CCc3ccc(OC)c(OC)c3)C1=C[C@H](C1CCCC1)O[C@@H]2C | x | x | x | x | 4 | x | x | x
Cc1[nH]n(-c2ccccc2)c(=O)c1N=Nc1ccc(Cl)cc1 | 2 | 51* | 106 | -2 | 1 | 54* | 51 | 0.57
Cc1cc(C(=O)O[C@H]2CCC[C@@]3(C(=O)N(Cc4ccccc4)c4ccccc43)[C@H]2NC(=O)CCc2ccccc2)no1 | x | x | x | x | -3 | x | x | x

Source: PubChem BioAssay (several laboratories)
